Screens as filed in PubChem BioAssay.
An excerpt weighted towards active compounds, which were near 4.5% of everything screened.
GPR7 antagonist: blocks human GPR7 receptor signaling | GPR7-expressing cells, fluorescence antagonist assay | inhibition, % at 4.4 µM | 290,000 tested, 1.1% active | AID 1861; in the data active = inhibition above about 16%, passing the limit was not always enough;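 also: cells stimulated with the agonist NPW; 0% = agonist with vehicle and 100% = vehicle without agonist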
Target sequence (P48145 whole entry, looked up): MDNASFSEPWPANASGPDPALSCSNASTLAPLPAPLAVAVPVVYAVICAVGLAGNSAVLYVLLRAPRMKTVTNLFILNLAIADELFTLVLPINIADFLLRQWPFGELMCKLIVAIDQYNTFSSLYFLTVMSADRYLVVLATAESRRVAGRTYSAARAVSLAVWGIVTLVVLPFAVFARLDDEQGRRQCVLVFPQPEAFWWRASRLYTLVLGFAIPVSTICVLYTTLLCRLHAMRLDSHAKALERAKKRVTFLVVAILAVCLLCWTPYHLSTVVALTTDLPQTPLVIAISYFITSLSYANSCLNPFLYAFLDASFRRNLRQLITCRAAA
TAAR1 agonist: agonists of human TAAR1. 360,000 tested, 0.99% active. activation, % at 3 µM. AID 624467. CHO RD-HGA16 TAAR1, Fluo-8 calcium fluorescence; vehicle wells 0%, saturating PEA agonist 100%;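 active = activation above the mean activation of all test compounds in the run plus 3 SD, cut at about 38% in these data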
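Assay system – CHO-derived RD-HGA16 cells with stable Gα16 and human TAAR1 · Compound dosing – one-point dosing at 3 µM (nominal) · Incubation – 17-24 h seeding, 75 min 37 °C dye, 30 min RT · Measured by – kinetic Fluo-8 calcium fluorescence · Control set – DMSO vehicle as 0%, PEA at EC100 as 100% · Repeats – single well for each compound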
OX1R antag-1: blocks the human orexin 1 receptor | inhibition, % at 5 µM | CHO/OX1R cells, Fluo-8 calcium fluorescence, orexin A | O43613 | 330,000 tested, 0.43% active;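 active = inhibition above its plate's threshold, mean inhibition of all tested compounds on the plate plus 3 SD, cut at about 37% in these data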;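 also: 0% = orexin A challenge wells and 100% = SB-334867-A antagonist wells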
Target sequence (O43613 whole entry, looked up): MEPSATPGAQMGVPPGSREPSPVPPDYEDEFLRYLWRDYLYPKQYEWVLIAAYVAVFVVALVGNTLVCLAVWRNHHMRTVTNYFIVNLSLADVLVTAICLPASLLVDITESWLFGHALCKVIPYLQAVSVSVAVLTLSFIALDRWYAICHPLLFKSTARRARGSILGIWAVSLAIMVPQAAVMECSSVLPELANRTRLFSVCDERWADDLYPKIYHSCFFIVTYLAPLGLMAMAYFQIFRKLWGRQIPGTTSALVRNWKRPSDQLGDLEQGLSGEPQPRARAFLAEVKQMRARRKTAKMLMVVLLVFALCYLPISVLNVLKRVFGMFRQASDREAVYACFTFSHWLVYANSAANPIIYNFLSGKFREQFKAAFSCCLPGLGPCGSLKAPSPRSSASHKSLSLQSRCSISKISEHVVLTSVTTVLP
TAAR1 antagonist: antagonists of human TAAR1. Q96RJ0. CHO RD-HGA16 TAAR1, Fluo-8 calcium fluorescence, antagonist. inhibition, % at 3 µM. 360,000 tested, 1.5% active;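 active = inhibition above a per-plate cutoff, the mean inhibition of test compounds on that plate plus 3 SD, cut at about 49% in these data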;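 also: 0% = DMSO plus EC80 beta-PEA response and 100% = DMSO alone without agonist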
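Test system – hTAAR1-expressing CHO RD-HGA16 cells, Gα16-coupled · Reagent – β-PEA at EC80 concentration, post-compound challenge · Compound dosing – 3 µM, single point · Timing – 140 s kinetic read after compound, 140 s after agonist · Detection – Fluo-8 intracellular calcium dye fluorescence, real-time kinetic reads · Control set – DMSO and EC80 PEA controls · Repeats – n of 1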
OX1R antag-2: antagonists of human orexin 1 receptor (OX1R). 330,000 tested, 1.8% active. OX1R-expressing cells, FRET antagonist read-out. inhibition, % at 6.6 µM; in the data active = inhibition mostly above about 38%, no sharp cut-off; inactive = mostly below about 40%;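 also: 0% = agonist challenge alone and 100% = reference antagonist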
CHO parental Ca: counter-screen: ATP calcium response change in parental CHO cells; parental CHO-K1, ATP-induced calcium, Fluo-8 fluorescence; inhibition, % at 5.6 µM; 330,000 tested, 0.63% active; AID 463079;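 active = inhibition above that plate's mean sample inhibition plus 3 SD, cut at about 26% in these data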;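 also: 0% = ATP-challenged DMSO wells and 100% = DMSO wells without ATP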
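Material: Parental CHO cells | Reagent: ATP | Compound dosing: Single nominal dose of 5.6 µM per compound | Detection: Intracellular calcium via Fluo-8 no-wash fluorescent dye | Read-out: % inhibition of ATP-induced calcium mobilization | Benchmarks: Low control ATP plus DMSO, high control DMSO only | Replicates: Singlicate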
GPR7 antag cf: confirmation of human GPR7 antagonists. inhibition, % at 4.4 µM. 2,400 tested, 52% active. GPR7-expressing cells, calcium fluorescence antagonist mode. shares compounds with GPR7 antagonist; in the data active = inhibition above about 24%;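 also: stimulated with the GPR7 agonist NPW; 0% = agonist plus vehicle and 100% = vehicle alone without agonist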
MCHR1 antag: antagonizes human MCHR1, a GPR7 antagonist counter-screen. shares compounds with GPR7 antagonist. MCHR1-expressing cells, fluorescence antagonist assay. inhibition, % at 4.4 µM. 2,400 tested, 62% active; in the data active = inhibition above about 22%;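 also: 0% = vehicle with agonist and 100% = vehicle without agonist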
* = called active by the depositor.

Results for Cc1ccc(C)c(N2CCN(C(=O)C3CCN(S(=O)(=O)c4c(C)noc4C)CC3)CC2)c1 ?
GPR7 antagonist: 32.2*; TAAR1 agonist: 2.5; OX1R antag-1: 6.6; TAAR1 antagonist: -6.6; OX1R antag-2: 19.3; CHO parental Ca: 21.5; GPR7 antag cf: 21.5; MCHR1 antag: 47.4*

Results for CCOC(=O)C1CSCCS(=O)(=O)N1Cc1ccc(C)cc1 (configuration not stated) ?
TAAR1 agonist: 2.0; TAAR1 antagonist: -10.2

Results for COc1ccc(C2CC3(CC(C)(C)NC(=S)N3)Oc3cc(O)cc(C)c32)cc1 (configuration not stated) ?
GPR7 antagonist: -6.5; TAAR1 agonist: 0.7; OX1R antag-1: -14.0; TAAR1 antagonist: 1.6; OX1R antag-2: 4.4; CHO parental Ca: -21.0

Results for Cc1ccc(N2CC(O)CSC2=Nc2ccccc2)cc1 (configuration not stated) ?
TAAR1 agonist: 12.3; TAAR1 antagonist: -5.1

Results for Fc1ccccc1CNC(=S)NC1CCCCC1 ?
GPR7 antagonist: -13.2; TAAR1 agonist: 1.8; TAAR1 antagonist: -34.4

Results for CC(NC(=O)c1ccc(C#N)cc1)C1CC2CCC1C2 (configuration not stated) ?
GPR7 antagonist: 23.4*; TAAR1 agonist: -2.8; OX1R antag-1: -18.8; TAAR1 antagonist: 13.6; OX1R antag-2: 8.6; CHO parental Ca: -11.5; GPR7 antag cf: -4.2; MCHR1 antag: 13.2

What do the screens show for `COc1ccccc1NC(=O)c1ccccc1NS(=O)(=O)c1cccs1`?
GPR7 antagonist: 6.7; TAAR1 agonist: 3.6; OX1R antag-1: -21.2; TAAR1 antagonist: -1.8; OX1R antag-2: 35.2; CHO parental Ca: -9.6

How did O=C(CCN1C(=O)/C(=C/c2ccc3c(c2)OCO3)SC1=S)Nc1cccc(C(=O)O)c1 do in these assays?
GPR7 antagonist: -4.4; TAAR1 agonist: 1.1; OX1R antag-1: -4.8; TAAR1 antagonist: -11.7; OX1R antag-2: 10.1; CHO parental Ca: 3.8

How did COc1cc(NC(=O)Nc2nc(C(N)C(C)C)cs2)cc(OC)c1OC (configuration not stated) do in these assays?
TAAR1 agonist: 0.1; TAAR1 antagonist: 4.6

Results for CCOC(=O)c1csc(-c2csc(CCNC(=O)c3ccccc3)n2)n1 ?
TAAR1 agonist: 8.0; TAAR1 antagonist: 43.3

Results for COc1cc(NS(=O)(=O)c2cc3[nH]c(=O)c(=O)[nH]c3cc2C)cc(OC)c1OC ?
GPR7 antagonist: 43.3*; TAAR1 agonist: 2.2; OX1R antag-1: 19.8; TAAR1 antagonist: -3.8; OX1R antag-2: 11.9; CHO parental Ca: -3.4; GPR7 antag cf: 4.4; MCHR1 antag: 4.8

How did Cc1cc(-c2ccc(S(=O)(=O)N3CCN(c4cccc(C)c4C)CC3)s2)on1 do in these assays?
GPR7 antagonist: 29.0*; TAAR1 agonist: 2.7; OX1R antag-1: -2.2; TAAR1 antagonist: -3.0; OX1R antag-2: 18.9; CHO parental Ca: 3.9; GPR7 antag cf: 14.5; MCHR1 antag: 39.6*

What do the screens show for `C=CCN(CC=C)C[C@@H]1CSCCS(=O)(=O)N1`?
TAAR1 agonist: 1.9; TAAR1 antagonist: 4.0

Results for COC(=O)c1ccc2nc(-c3ccc(C)cc3)c(Cc3cccc(Cl)c3)n2c1 ?
TAAR1 agonist: 4.1; TAAR1 antagonist: 2.7

Results for N#Cc1cccc(NC(=O)COc2ccc(-n3ccnc3)cc2)c1 ?
GPR7 antagonist: 23.8*; TAAR1 agonist: 7.6; OX1R antag-1: 7.5; TAAR1 antagonist: 22.4; OX1R antag-2: 25.2; CHO parental Ca: 23.3*; GPR7 antag cf: 3.5; MCHR1 antag: 44.4*

What do the screens show for `COC(=O)C1=C(C)N(C)C(=NCC2CC2)NC1c1cccc(C(F)(F)F)c1` (configuration not stated)?
TAAR1 agonist: 3.4; TAAR1 antagonist: 6.3

How did O=C1NC(=Nc2ccccc2)c2c1cccc2[N+](=O)[O-] do in these assays?
GPR7 antagonist: 32.2*; TAAR1 agonist: 4.8; OX1R antag-1: -2.9; TAAR1 antagonist: -19.4; OX1R antag-2: 73.5*; CHO parental Ca: -4.8; GPR7 antag cf: -4.0; MCHR1 antag: -14.0

What do the screens show for `Cc1ccc(CNC(=O)Cn2cnc(C(=O)Nc3ccc(C)c(C)c3)n2)o1`?
TAAR1 agonist: 3.4; OX1R antag-1: -20.0; TAAR1 antagonist: -13.2; OX1R antag-2: 3.6; CHO parental Ca: -15.8

What do the screens show for `O=C1N[C@@H](c2ccccc2)COC(=O)[C@H](Cc2ccc(F)cc2)CC/C=C/C[C@@H]1CC(=O)N(CCO)Cc1ccccc1`?
TAAR1 agonist: 7.3; OX1R antag-1: 3.5; TAAR1 antagonist: 42.8; OX1R antag-2: 8.4; CHO parental Ca: -18.8

Results for Cc1ccc(C)c(-n2c3nc(=O)[nH]c(=O)c-3cc3cc([N+](=O)[O-])ccc32)c1 ?
GPR7 antagonist: 22.1*; TAAR1 agonist: 3.0; OX1R antag-1: -1.3; TAAR1 antagonist: 5.3; OX1R antag-2: 43.6; CHO parental Ca: 8.3; GPR7 antag cf: 41.8*; MCHR1 antag: 42.7*

How did CCNC(=O)c1cc2c(c(-c3cccc(-c4ccccc4F)c3)n1)[C@@H](CCO)N(C(=O)CC1CC1)C2 do in these assays?
TAAR1 agonist: 3.1; TAAR1 antagonist: 5.5

Results for CC(C)=CCC[C@H](C)C[C@@H]1CC2=C(C(=O)OC(C)(C)O2)[C@@H](c2ccc(F)cc2)O1 ?
TAAR1 agonist: -0.3; TAAR1 antagonist: -13.1

What do the screens show for `O=C1CCC2(CCCC2)c2ccccc21`?
TAAR1 agonist: 4.6; TAAR1 antagonist: -2.7

How did CC(=O)c1cccc(NC(=O)CSc2nnc(C(C)N(C)C)n2-c2ccc(F)cc2)c1 (configuration not stated) do in these assays?
GPR7 antagonist: 34.6*; TAAR1 agonist: -3.5; OX1R antag-1: -24.6; TAAR1 antagonist: 4.2; OX1R antag-2: 28.4; CHO parental Ca: -15.5; GPR7 antag cf: 9.5; MCHR1 antag: -3.5

Results for CC(NC(=O)c1ccc(N(C)C)cc1)C1CC2CCC1C2 (configuration not stated) ?
GPR7 antagonist: -0.2; TAAR1 agonist: 17.1; TAAR1 antagonist: -5.2

Results for CC(=O)N1c2ccc(S(=O)(=O)N3CCC(C(=O)Nc4cccc(Cl)c4)CC3)cc2CC1C (configuration not stated) ?
GPR7 antagonist: 31.2*; TAAR1 agonist: 15.9; OX1R antag-1: 19.6; TAAR1 antagonist: -1.7; OX1R antag-2: 7.5; CHO parental Ca: 13.9; GPR7 antag cf: 20.9; MCHR1 antag: 47.1*

What do the screens show for `C=CCNc1nc(-c2ccc(O)c(C(N)=O)c2)cs1`?
GPR7 antagonist: 2.6; TAAR1 agonist: 3.0; OX1R antag-1: -8.8; TAAR1 antagonist: -26.8; OX1R antag-2: 27.6; CHO parental Ca: 1.3
